ChEMBL document CHEMBL1143040, “Aporphine metho salts as neuronal nicotinic acetylcholine receptor blockers” (Bioorg Med Chem, 2007)
pIC50, pKi: −log10 of the molar value.

Assays:
Type in all cases: cell-based
[1] = biological target: Neuronal acetylcholine receptor; alpha4/beta2 (Homo sapiens, UniProt P17787+P43681); assay: Displacement of [3H]cytisine from human alpha-4-beta-2 nAChR expressed in SH-EP1 cells
Outline: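 Radioligand displacement used membrane homogenates from a clonal cell line stably expressing human α4β2 nAChR. [3H]cytisine was at 1 nM in saline of 120 mM NaCl, 5 mM KCl, 1 mM MgCl2, 2.5 mM CaCl2, 50 mM Tris, pH 7.0. Nonspecific binding was defined with 10 μM nicotine. Ki was obtained from regression fits by Cheng-Prusoff. Mean ± SEM of four experiments in triplicate.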

[2] = biological target: T1, Neuronal acetylcholine receptor subunit alpha-7 (Homo sapiens, UniProt P36544); assay: Displacement of [125I]alpha-bungarotoxin from human alpha-7 nAChR expressed in SH-SY5Y cells
T1 sequence (P36544 whole entry): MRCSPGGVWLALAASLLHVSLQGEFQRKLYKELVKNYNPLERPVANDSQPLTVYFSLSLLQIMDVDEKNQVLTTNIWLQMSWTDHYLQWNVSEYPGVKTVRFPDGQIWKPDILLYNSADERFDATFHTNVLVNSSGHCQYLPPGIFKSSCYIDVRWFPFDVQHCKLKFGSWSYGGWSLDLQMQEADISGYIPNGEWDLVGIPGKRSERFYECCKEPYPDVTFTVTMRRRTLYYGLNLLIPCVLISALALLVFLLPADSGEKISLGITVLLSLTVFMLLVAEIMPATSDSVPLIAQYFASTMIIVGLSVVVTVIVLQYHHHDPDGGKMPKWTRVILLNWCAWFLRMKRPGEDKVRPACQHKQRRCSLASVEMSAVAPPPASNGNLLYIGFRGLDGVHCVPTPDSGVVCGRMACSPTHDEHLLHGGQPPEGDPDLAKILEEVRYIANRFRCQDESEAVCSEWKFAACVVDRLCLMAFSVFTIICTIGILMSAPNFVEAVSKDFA
Outline: (§1)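 Membrane homogenates from a clonal cell line stably expressing human α7 nAChR. Radioligand was [125I]α-bungarotoxin at 0.2 nM in 140 mM NaCl, 1 mM EDTA, 50 mM Tris-HCl, pH 7.4. Nonspecific binding was defined with 10 μM nicotine. Ki came from non-linear regression fits by Cheng-Prusoff. Mean ± SEM of four experiments, triplicate samples, from at least two membrane preparations.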

[3] = biological target: T1, Neuronal acetylcholine receptor subunit alpha-7; assay: Inhibition of 0.2 nM [125I]alpha-bungarotoxin binding to human alpha-7 nAChR expressed in SH-SY5Y cells; outline: as §1

Chain of Neuronal acetylcholine receptor; alpha4/beta2 (P17787 whole entry): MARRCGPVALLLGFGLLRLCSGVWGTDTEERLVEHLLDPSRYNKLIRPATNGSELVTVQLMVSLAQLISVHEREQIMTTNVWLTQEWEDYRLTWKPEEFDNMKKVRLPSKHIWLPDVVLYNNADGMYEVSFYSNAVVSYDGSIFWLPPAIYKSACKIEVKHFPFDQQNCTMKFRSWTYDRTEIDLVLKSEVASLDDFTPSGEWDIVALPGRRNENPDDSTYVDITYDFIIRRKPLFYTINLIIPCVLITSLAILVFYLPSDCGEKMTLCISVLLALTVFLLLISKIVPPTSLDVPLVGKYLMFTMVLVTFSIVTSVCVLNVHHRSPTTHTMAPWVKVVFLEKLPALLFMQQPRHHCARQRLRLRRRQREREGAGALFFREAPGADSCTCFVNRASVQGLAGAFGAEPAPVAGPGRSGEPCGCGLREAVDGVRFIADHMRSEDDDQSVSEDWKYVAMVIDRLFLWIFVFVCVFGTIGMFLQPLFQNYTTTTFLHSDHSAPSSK
Chain of Neuronal acetylcholine receptor; alpha4/beta2 (P43681 whole entry): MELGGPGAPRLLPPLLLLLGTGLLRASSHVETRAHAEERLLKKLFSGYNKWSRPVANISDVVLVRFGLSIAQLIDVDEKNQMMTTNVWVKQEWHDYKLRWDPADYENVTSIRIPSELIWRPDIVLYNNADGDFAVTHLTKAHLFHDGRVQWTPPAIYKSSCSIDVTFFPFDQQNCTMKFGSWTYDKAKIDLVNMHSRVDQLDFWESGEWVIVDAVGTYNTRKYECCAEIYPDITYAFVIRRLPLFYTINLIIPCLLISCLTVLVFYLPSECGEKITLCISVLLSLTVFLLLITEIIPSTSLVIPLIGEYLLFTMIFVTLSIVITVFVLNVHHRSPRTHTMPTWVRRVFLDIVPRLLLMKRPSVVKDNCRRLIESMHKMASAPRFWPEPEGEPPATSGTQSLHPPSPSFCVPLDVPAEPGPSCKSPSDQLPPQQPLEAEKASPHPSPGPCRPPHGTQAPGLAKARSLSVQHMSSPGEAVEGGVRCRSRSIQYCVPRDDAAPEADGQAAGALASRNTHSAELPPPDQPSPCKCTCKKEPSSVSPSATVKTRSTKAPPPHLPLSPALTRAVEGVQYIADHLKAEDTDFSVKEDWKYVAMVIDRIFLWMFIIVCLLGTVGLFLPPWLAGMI

Structure (SMILES): COc1cc2c(cc1O)C[C@H]1c3c(cc(OC)c(OC)c3-2)CC[N+]1(C)C
- pIC50 [1]: 5.52
- pKi [1]: 6.04
- pIC50 [2]: 4.92
- pKi [2]: 5.00

Structure (SMILES): COc1cc2c(c(Br)c1O)C[C@H]1c3c(c(Br)c(O)c(OC)c3-2)CCN1C
- pIC50 [1]: 4.00
- pKi [1]: 4.51
- pIC50 [2]: 3.94
- pKi [2]: 4.02
- inhibition [3]: 85%

Structure (SMILES): COc1cc2c(cc1O)C[C@H]1c3c(c(Br)c(O)c(OC)c3-2)CCN1C [3-BROMOBOLDINE]
- pIC50 [1]: 4.00
- pKi [1]: 4.52
- pIC50 [2]: 4.00
- pKi [2]: 4.08
- inhibition [3]: 91%

Structure (SMILES): COc1cc2c(cc1O)C[C@H]1c3c(cc(O)c(OC)c3-2)CC[N+]1(C)C [BOLDINE METHIODIDE]
- pIC50 [1]: 5.09
- pKi [1]: 5.60
- pIC50 [2]: 4.74
- pKi [2]: 4.82

Structure (SMILES): COc1cc2c(cc1O)C[C@H]1c3c(cc(O)c(OC)c3-2)CCN1C [BOLDINE]
- pIC50 [1]: 5.00
- pKi [1]: 5.52
- pIC50 [2]: 4.09
- pKi [2]: 4.17

Structure (SMILES): COc1cc2c(cc1OC)-c1c(OC)c(OC)cc3c1[C@H](C2)[N+](C)(C)CC3 [GLAUCINE METHIODIDE]
- pIC50 [1]: 4.47
- pKi [1]: 5.00
- pIC50 [2]: 4.68
- pKi [2]: 4.74

Structure (SMILES): COc1cc2c(cc1OC)-c1c(OC)c(O)cc3c1[C@H](C2)[N+](C)(C)CC3 [PREDICENTRINE METHIODIDE]
- pIC50 [1]: 5.49
- pKi [1]: 6.01
- pIC50 [2]: 4.57
- pKi [2]: 4.68
